Assay results gathered from unrelated publications.
Each line is one published result; the experiments were not run side by side.
EGFR C797S/L858R/T790M: Epidermal growth factor receptor (EGFR, Homo sapiens, UniProt P00533, C797S/L858R/T790M)
AMY1A: Alpha-amylase 1A (AMY1A, Homo sapiens, UniProt P0DUB6)
EGFR: Epidermal growth factor receptor (EGFR, Homo sapiens, UniProt P00533)
APC: Adenomatous polyposis coli protein (APC, Homo sapiens, UniProt P25054)
Ephx2: Bifunctional epoxide hydrolase 2 (Ephx2, Mus musculus, UniProt P34914)

Cc1ncc(CN2CCc3ccccc3C2)c2cc(C(=O)c3ccc4c(c3)OCCO4)oc12  IC50 (EGFR C797S/L858R/T790M; enzyme activity; inhibitor; ADP detection): 42.7 nM
Oc1ccc(/C=C/c2cc(O)cc(O)c2)cc1  IC50 (AMY1A; enzyme activity; inhibitor): > 100000 nM
COc1ccc2nc3cc(Cl)ccc3c(Nc3cc(CN4CCCC4)c(O)c(CN4CCCC4)c3)c2n1  IC50 (Palmitoyl-protein thioesterase 1 (Homo sapiens, UniProt P50897); enzyme activity; inhibitor): > 125000 nM
Cc1c(Cc2ccccc2)c(=O)oc2c(C)c(OCC(=O)NN=Cc3ccco3)ccc12  IC50 (EGFR; enzyme activity; inhibitor; ATP luminescence): 559 nM
CC(C)C[C@H](NC(=O)[C@H](Cc1ccc2ccccc2c1)NC(=O)[C@H](CCC(=O)O)NC(=O)c1cccc(F)c1)C(=O)NC1CC1c1ccccc1 (stereo partly drawn)  IC50 (APC; ligand displacement; FP): 29500 nM
C=CC(=O)Nc1cc2c(Nc3ccc(OCc4ccccn4)c(Cl)c3)ncnc2cc1OCCN1CCOCC1  IC50 (Epidermal growth factor receptor (EGFR, Homo sapiens, UniProt P00533, L858R/T790M); enzyme activity; inhibitor): 1.5 nM
Cc1ccc2c(-c3cc4c(CN5CCN(Cc6ccccn6)CC5)cnc(C)c4o3)cc(=O)oc2c1  IC50 (EGFR; enzyme activity; inhibitor; ADP detection): 8.38 nM
COc1cc(C(=O)N[C@@H](CCC(=O)O)C(=O)N[C@@H](Cc2ccc3ccccc3c2)C(=O)N[C@@H](CC(C)C)C(=O)NC2CC2c2ccccc2)ccn1 (stereo partly drawn)  IC50 (APC; ligand displacement; FP): 38900 nM
OC[C@H]1O[C@@H](Oc2cc3c4c(c2)[C@@H]([C@@H]2c5cc(O)cc6c5[C@@H](c5cc(O)cc(O)c5[C@H]2c2ccc(O)cc2)[C@H](c2ccc(O)cc2)O6)[C@H](c2ccc(O)cc2)c2c(O)cc(O)cc2[C@H]4[C@H](c2ccc(O)cc2)O3)[C@H](O)[C@@H](O)[C@@H]1O  IC50 (AMY1A; enzyme activity; inhibitor): > 100000 nM
O=C(Nc1ccc(-c2ccc3ncccc3c2)cc1)C1CCN(S(=O)(=O)c2ccccc2Cl)CC1  IC50 (Ephx2; enzyme activity; inhibitor; fluorescence): 87.7 nM
Cc1ncc(CN2CCN(Cc3ccccn3)CC2)c2cc(C(=O)c3ccc4c(c3)OCCO4)oc12  IC50 (EGFR C797S/L858R/T790M; enzyme activity; inhibitor; ADP detection): 29 nM
CC(C)C[C@H](NC(=O)[C@H](Cc1ccc2ccccc2c1)NC(=O)[C@H](CCC(=O)O)NC(=O)c1ccncc1)C(=O)NC1CC1c1ccccc1 (stereo partly drawn)  IC50 (APC; ligand displacement; FP): 72400 nM
O=C(Nc1ccc(-c2ccc3cccnc3c2)cc1)C1CCN(S(=O)(=O)c2ccccc2Cl)CC1  IC50 (Ephx2; enzyme activity; inhibitor; fluorescence): 38.2 nM
CC(C)C[C@H](NC(=O)[C@H](Cc1ccc2ccccc2c1)NC(=O)[C@H](CCC(=O)O)NC(=O)c1ccnc(Cl)n1)C(=O)NC1CC1c1ccccc1 (stereo partly drawn)  IC50 (APC; ligand displacement; FP): 4270 nM
O=C(Nc1ccc(-c2cccc3ncccc23)cc1)C1CCN(S(=O)(=O)c2ccccc2Cl)CC1  IC50 (Ephx2; enzyme activity; inhibitor; fluorescence): 17.2 nM
